Hits are enriched below; roughly 2.2% of the tested compounds scored in any of these assays.
ERAP1 HTS inh: ERAP1 (human) enzyme inhibition; AID 652197; recombinant ERAP1, Leu-AMC fluorescence, 60 min; inhibition, % at 10.7 µM; 340,000 tested, 0.15% active; Q9NZ08;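 active = mean replicate inhibition of at least 30%, or all replicates individually reaching that 30% level; inactive = mean below 30% and not every replicate reaching it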;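 also: 0% = neutral control wells and 100% = L-leucinethiol positive control wells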
FGF22 binding: FGF22 (human) thermal shift binding | activity (Tm shift, normalised), % at 9.99 µM | 340,000 tested, 1.5% active | Q9HCT0 | AID 651658 | recombinant FGF22 thermal shift, SYPRO orange fluorescence; percent of sucrose octasulfate shift, DMSO zero;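 active = mean Tm shift, scaled 0 neutral to 100 positive control, at about 1.3% or above, every replicate too, limit read from the data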
SIRT5 block: inhibitors of human sirtuin-5 desuccinylase; Q9NXA8; Purified SirT5, succinyl-peptide AMC, trypsin-coupled fluorescence; inhibition, % at 15 µM; 330,000 tested, 1.1% active; AID 652115; in the data active = inhibition above about 15%
FN deposition inh: fibronectin deposition inhibition; 350,000 tested, 0.086% active; AH1F fibroblasts, Alexa488-fibronectin deposition fluorescence, overnight; AID 743247; inhibition, % at 12.6 µM;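 active = mean inhibition across replicates of 30% or more, regardless of how many single replicates reach that level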;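 also: positive control wells lacked labelled fibronectin entirely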
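Assay system: AH1F fibroblasts assembling fluorescent fibronectin matrix; Amount: 10000 AH1F cells per well; Buffer or medium: DMEM, 2% serum; Probe or stimulus: Alexa488-fibronectin, 24 nM final in well; Doses: single compound dose, delivered by pin transfer; Incubation: 1 h adhesion, overnight exposure; Measured by: fluorescence 485/525 nm; Read-out: fibronectin deposition inhibition.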
PGC1a acetyl inh: PGC1a acetylation modulation, inhibitor mode. AID 651687. 350,000 tested, 0.17% active. U2OS PGC1a acetylation, AlphaScreen anti-acetyl-lysine; with virally co-expressed GCN5 acetyltransferase. inhibition, % at 15.6 µM;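 active = every replicate shows inhibition of at least 40%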;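 also: 0% = neutral control wells and 100% = positive control wells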
The depositor's hits bear a star; . = not tested or not shown; ! = a repeat was not active.

SMILES | ERAP1 HTS inh | FGF22 binding | SIRT5 block | FN deposition inh | PGC1a acetyl inh
O=C(CC1NC(=O)NC1=O)Nc1ccc(Cl)cc1 (stereo not given) | . | . | . | 0 | -5
COc1ccc2c3c(n(C)c2c1)[C@H](CO)N(C)CC31CCN(C(=O)Nc2c(C)noc2C)CC1 | 4 | 0 | -1 | . | -9
C[C@@H]1CN([C@H](C)CO)C(=O)c2cccc(NC(=O)Nc3ccccc3)c2O[C@@H]1CN(C)C(=O)Nc1ccc2c(c1)OCO2 | 2 | -1 | -8 | . | 4
C[C@H]1CN([C@@H](C)CO)C(=O)CCCn2cc(nn2)CO[C@H]1CN(C)C(=O)c1cc(-c2ccccc2)on1 | . | . | . | -12 | 4
CC(=O)N(C)C[C@@H]1Oc2cc(-c3ccccc3)ccc2S(=O)(=O)N([C@H](C)CO)C[C@H]1C | -1 | 0 | 1 | -2 | -1
NS(=O)(=O)c1ccc(N2C(=O)C3CC=CCC3C2=O)cc1 (stereo not given) | -1 | 44* | -2 | 3 | 4
COc1ccccc1NC(=O)Nc1ccncc1 | -1 | 42 | -6 | 2 | .
C[C@@H]1CN([C@H](C)CO)C(=O)c2ccccc2-c2ccccc2CO[C@@H]1CN(C)Cc1ccc(Cl)c(Cl)c1 | -5 | -1 | 2 | -5 | -35
CSc1ncccc1C(=O)N1CCCC(C(=O)c2ccc3ccccc3c2)C1 (stereo not given) | -1 | 43* | -1 | 7 | .
C[C@@H]1CN([C@H](C)CO)C(=O)Cc2cc(NS(=O)(=O)c3ccc(F)cc3)ccc2O[C@H]1CN(C)CC1CCCCC1 | 1 | 0 | 23* | -12 | -5
CN1CCN(c2ccccc2/C=N/NC(=O)c2cccnc2)CC1 | . | 0 | -5 | 5 | .
COC(=O)[C@@]12C[C@@H](CC(=O)NCc3cccc(C(F)(F)F)c3)C(=O)N(Cc3cccc4ccccc34)C1=CCC(C)(C)C2 | 11 | 23* | 0 | 0 | .
Cc1cc(CSc2ccccc2)ccc1NC(=O)COc1ccccc1C | -1 | 44* | 0 | 10 | -5
CC1(C)NC(=O)N(CCOCCOc2ccccc2-c2ccccc2)C1=O | -2 | 0 | 26* | 1 | .
C[C@@H]1CN([C@H](C)CO)C(=O)c2cccc(NC(=O)Nc3cccc4ccccc34)c2O[C@@H]1CN(C)S(C)(=O)=O | 2 | 0 | 6 | . | -5
Cc1ccc(S(=O)(=O)Nc2ccc3c(c2)CC(=O)N([C@H](C)CO)C[C@H](C)[C@H](CN(C)Cc2ccc(C(F)(F)F)cc2)O3)cc1 | . | . | . | . | 7
O=C(NCC1CC1)c1cc2c(c(-c3cccc(-c4ccccc4F)c3)n1)[C@@H](CCO)N(C(=O)CC1CC1)C2 | -3 | 0 | 15* | -7 | .
CC1=CC(C)C(=O)N(CCN2CCOCC2)C(C)=C1 (stereo not given) | 3 | 43* | . | 10 | -2
Cc1cc(C)cc(NC(=S)N(Cc2ccc(Br)cc2)Cc2ccc(C(=O)O)cc2)c1 | 1 | 43 | -3 | -5 | 5
CCOC(=O)N(C)C[C@@H]1OCc2ccccc2-c2ccccc2C(=O)N([C@@H](C)CO)C[C@H]1C | 1 | 0 | 25* | -5 | 4
CC(=O)Nc1ccc(S(=O)(=O)Nc2nc3ccccc3nc2Nc2ccc(C(=O)O)c(O)c2)cc1 | 12 | . | 47* | 8 | 9
Cc1ccc(Nc2c([N+](=O)[O-])ccc3nonc23)c(C)c1 | -2 | 0 | -2 | 0 | .
CN(C)CCNc1nc(-c2ccccc2)nnc1C(F)(F)F | . | . | . | . | 9
O=C(NN1C(=O)NC2(CCCCC2)C1=O)c1ccc(Cl)c(Cl)c1 | 0 | 1 | 17* | 7 | -2
C[C@@H](NC(=O)[C@@H]1N[C@@H]2c3ccc(-c4ccncc4)c(=O)n3C[C@@H]2[C@H]1CO)c1ccccc1 | 0 | 0 | -12 | . | .
SMILES | ERAP1 HTS inh | FGF22 binding | SIRT5 block | FN deposition inh | PGC1a acetyl inh
O=C(O)C1=C[C@H](c2coc3ccccc3c2=O)C[C@H](OCCCCO)O1 | 3 | 0 | 16*! | -3 | 14
NC1=C(Cl)C(=O)c2ccccc2C1=O | 1 | 0 | -3 | -2 | .
COc1ccc(NC(=O)N(C)C[C@@H]2Oc3ncc(C#CC(C)C)cc3C(=O)N([C@H](C)CO)C[C@@H]2C)cc1 | -2 | 0 | -1 | -6 | 11
COc1ccc(NC(=O)Nc2ccc3c(c2)C(=O)N([C@@H](C)CO)C[C@@H](C)[C@@H](CN(C)Cc2ccc(C(F)(F)F)cc2)O3)cc1 | 0 | 0 | 20* | . | 2
C[C@H]1CN([C@@H](C)CO)C(=O)c2cc(-c3ccccc3)cnc2O[C@@H]1CN(C)C(=O)Nc1ccc2c(c1)OCO2 | 1 | 0 | 9.5* | . | 2
C[C@@H]1CN([C@@H](C)CO)C(=O)Cc2cc(NC(=O)Nc3ccc(C(F)(F)F)cc3)ccc2O[C@@H]1CN(C)CC1CCCCC1 | 1 | 0 | -1 | 0 | -11
CCS(=O)(=O)Nc1ccc2c(c1)C(=O)N(C)C[C@@H](OC)[C@@H](C)CN(C(=O)NC(C)C)[C@H](C)CO2 | -3 | 0 | -2 | -3 | 3
C[C@H]1CN([C@@H](C)CO)C(=O)c2ccccc2-c2ccccc2CO[C@@H]1CN(C)Cc1ccc(Cl)c(Cl)c1 | -5 | -1 | 19* | -8 | -1
COc1ccc(NC(=O)C2CC(=O)N=C(N)S2)cc1 (stereo not given) | 0 | 43* | 1 | 1 | 0
Cc1cc(C)c2c(CN3CCOCC3)cc(=O)oc2c1 | . | 0 | 30* | 5 | .
CC(C)c1ccc(S(=O)(=O)N2CCN(C(=O)c3ccco3)CC2)cc1 | 8 | 44* | 2 | 15 | -4
Cc1noc(C)c1NC(=O)N(C)C[C@H]1Oc2c(NC(=O)Nc3cccc4ccccc34)cccc2C(=O)N([C@H](C)CO)C[C@H]1C | 0 | 0 | 0 | . | 5
COc1ccccc1S(=O)(=O)N[C@@H]1CC[C@H](CCn2cc(C3CCCCC3)nn2)O[C@@H]1CO | -1 | 0 | -2 | 1 | -6
CC(=O)Nc1ccc(S(=O)(=O)Nc2nc3ccccc3nc2Nc2cccc(O)c2)cc1 | -2 | . | 5 | -13 | 1
COC(=O)C[C@H]1C[C@H]2c3cc(NS(=O)(=O)c4ccc(F)cc4)ccc3O[C@H]2[C@H](CO)O1 | 1 | 0 | 6 | -4 | -10
CC(C)NC(=O)N(C)C[C@H]1Oc2cc(-c3ccncc3)ccc2S(=O)(=O)N([C@@H](C)CO)C[C@@H]1C | -1 | 0 | -6 | -2 | -16
Cc1ccccc1C1NC(=S)NC2=C1C(=O)CC(C)(C)C2 (stereo not given) | 3 | 43* | -2 | 16 | .
COC1=CC(=O)c2c(ccc3ncnc(N)c23)C1=O | -3 | 0 | 3 | 31* | 66*
N/C(=N/O)c1ccccc1N1CCC(Cc2ccccc2)CC1 | 2 | 44* | -1 | 2 | .
CC(C)NC(=O)N(C)C[C@@H]1Oc2ccc(NC(=O)CCN3CCOCC3)cc2C(=O)N([C@H](C)CO)C[C@@H]1C | -2 | 0 | 0 | . | 3
C[C@@H]1CN([C@H](C)CO)C(=O)Cc2cc(NC(=O)CCC(F)(F)F)ccc2O[C@H]1CN(C)Cc1ccncc1 | -1 | 0 | 9 | . | 1
CNC(=O)/C(C#N)=C/c1ccc(-c2ccccc2[N+](=O)[O-])o1 | -4 | 42 | -1 | 1 | .
Cc1cc(C)c2c(c1)NC(C(=O)O)C1CC=CC21 (stereo not given) | 8 | 0 | 18* | -6 | 4
CCN1CCS/C1=C/C=C/C1=[N+](CC)CCS1 | . | . | . | . | 9
N#CCC(=O)Nc1cc(C(F)(F)F)ccc1N1CCOCC1 | 3 | 0 | . | -1 | -2
